The test has as its target T1, PMPMEase (EPL, esterase from porcine liver) (Sus scrofa, UniProt Q29550).
T1 sequence (Q29550 19-566): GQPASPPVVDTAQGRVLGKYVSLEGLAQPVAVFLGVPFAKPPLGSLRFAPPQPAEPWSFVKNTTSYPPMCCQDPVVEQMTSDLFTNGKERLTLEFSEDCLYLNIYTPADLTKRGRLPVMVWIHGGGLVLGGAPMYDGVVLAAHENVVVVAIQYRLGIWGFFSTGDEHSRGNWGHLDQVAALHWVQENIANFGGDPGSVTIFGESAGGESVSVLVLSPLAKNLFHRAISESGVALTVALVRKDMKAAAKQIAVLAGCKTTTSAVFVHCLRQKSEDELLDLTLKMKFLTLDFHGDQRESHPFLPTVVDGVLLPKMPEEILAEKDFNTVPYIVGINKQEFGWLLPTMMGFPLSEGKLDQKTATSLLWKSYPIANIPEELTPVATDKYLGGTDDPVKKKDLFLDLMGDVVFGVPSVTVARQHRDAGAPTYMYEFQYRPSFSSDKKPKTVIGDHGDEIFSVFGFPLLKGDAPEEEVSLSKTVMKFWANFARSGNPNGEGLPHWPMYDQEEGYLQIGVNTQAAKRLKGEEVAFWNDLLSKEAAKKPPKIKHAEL
As to the kind of experiment: HPLC product assay with UV detection, Michaelis-Menten fit. The test is classed as biochemical. An outline of the steps: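 Commercial porcine liver esterase (0.1 to 5 µg per assay, depending on substrate) was incubated with varying concentrations of S-alkylated cysteinyl ester substrates in 100 mM Tris-HCl, pH 7.4, with 5% DMSO at 37°C. Reactions were stopped, and acid products were quantified by reversed-phase HPLC at 260 nm (p-nitrobenzoyl substrates) or 214 nm (others). Base-hydrolysed substrate standards supplied the calibration. Km came from a Michaelis-Menten fit.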
On to `COC(=O)[C@@H](CSC/C=C(\C)CC/C=C(\C)CCC=C(C)C)NC(C)=O` [L-69, (S)-methyl 3-((2E,6E)-3,7,11-trimethyldodeca-2,6,10-trienylthio)-2-acetamidopropanoate], for which the Michaelis-Menten constant (Km) turned out to be 21 ± 4.2 µM.

For the compound `COC(=O)[C@@H](CSC/C=C(\C)CC/C=C(\C)CCC=C(C)C)NC(=O)c1ccc([N+](=O)[O-])cc1` [L-70, (S)-methyl 3-((2E,6E)-3,7,11-trimethyldodeca-2,6,10-trienylthio)-2-(4-nitrobenzamido)propanoate], the Km turned out to be 11 ± 0.9 µM.

As to `COC(=O)[C@H](CSC/C=C(\C)CCC=C(C)C)NC(=O)c1ccc([N+](=O)[O-])cc1` [L-72, (R)-methyl 3-((E)-3,7-dimethylocta-2,6-dienylthio)-2-(4-nitrobenzamido)propanoate], the Km stood at 87 ± 12 µM.

Regarding `CCSC[C@H](NC(=O)c1ccc([N+](=O)[O-])cc1)C(=O)OC` [L-74, (R)-methyl 2-(4-nitrobenzamido)-3-(ethylthio)propanoate], the Km amounted to 505 ± 63 µM.

For the compound `CC(C)=CCC/C(C)=C/CC/C(C)=C/CSC[C@H](NC(=O)c1ccc([N+](=O)[O-])cc1)C(=O)OC(C)C` [L-75, (R)-isopropyl 3-((2E,6E)-3,7,11-trimethyldodeca-2,6,10-trienylthio)-2-(4-nitrobenzamido)propanoate], the Km came out at 5.9 ± 0.7 µM.

As to `CCOC(=O)[C@H](CSC/C=C(\C)CC/C=C(\C)CCC=C(C)C)NC(=O)c1ccc([N+](=O)[O-])cc1` [L-76, (R)-ethyl 3-((2E,6E)-3,7,11-trimethyldodeca-2,6,10-trienylthio)-2-(4-nitrobenzamido)propanoate], the Km was 11 ± 0.9 µM.

On to `COC(=O)[C@H](CSCC=C(C)C)NC(=O)c1ccc([N+](=O)[O-])cc1` [L-77, (R)-methyl 3-(3-methylbut-2-enylthio)-2-(4-nitrobenzamido) propanoate], for which the Michaelis constant (Km) turned out to be 294 ± 25 µM.

Take `COC(=O)[C@H](CSC/C=C(\C)CC/C=C(\C)CC/C=C(\C)CCC=C(C)C)NC(=O)c1ccc([N+](=O)[O-])cc1` [L-80, (R)-methyl 3-((2E,6E,10E)-3,7,11,15-tetramethylhexadeca-2,6,10,14-tetraenylthio)-2-(4-nitrobenzamido) propanoate]: the Km is 15 ± 2.7 µM.

On to `COC(=O)[C@H](CSCCC(C)C)NC(=O)c1ccc([N+](=O)[O-])cc1` [L-81, (R)-methyl 2-(4-nitrobenzamido)-3-(isopentylthio)propanoate], for which the Km amounted to 960 ± 180 µM.

Turning to `COC(=O)[C@H](CSCC[C@@H](C)CCC=C(C)C)NC(=O)c1ccc([N+](=O)[O-])cc1` [L-83, (R)-methyl 3-((S)-3,7-dimethyloct-6-enylthio)-2-(4-nitrobenzamido)propanoate], the Km was 56 ± 9.6 µM.

Regarding `COC(=O)[C@H](CSCC[C@H](C)CCC=C(C)C)NC(=O)c1ccc([N+](=O)[O-])cc1` [L-86, (R)-methyl 3-((R)-3,7-dimethyloct-6-enylthio)-2-(4-nitrobenzamido)propanoate], the Km was found to be 53 ± 7 µM.

As for `COC(=O)[C@H](CSCc1ccccc1)NC(=O)c1ccc([N+](=O)[O-])cc1` [L-93, (R)-methyl 2-(4-nitrobenzamido)-3-(benzylthio)propanoate], the Km turned out to be 40.5 ± 3.7 µM.

In the case of `COC(=O)CNC(=O)c1ccc([N+](=O)[O-])cc1` [L-102, methyl 2-(4-nitrobenzamido)acetate], the Km worked out at 400 ± 115 µM.

As to `COC(=O)[C@H](C)NC(=O)c1ccc([N+](=O)[O-])cc1` [L-111, (S)-methyl 2-(4-nitrobenzamido)propanoate], the Km came out at 300 ± 38 µM.

Regarding `COC(=O)[C@H](CSC/C=C(\C)CC/C=C(\C)CCC=C(C)C)NC(=O)CNC(=O)c1ccc([N+](=O)[O-])cc1` [RD-18, N-(4-Nitrobenzoylglycyl)-S-(trans, trans-farnesyl)cysteine methyl ester], the Km came to 8.4 ± 0.89 µM.

Consider `COC(=O)[C@H](CSC/C=C(\C)CC/C=C(\C)CCC=C(C)C)NC(=O)c1ccc([N+](=O)[O-])cc1` [RD-PNB, (R)-methyl 3-((2E,6E)-3,7,11-trimethyldodeca-2,6,10-trienylthio)-2-(4-nitrobenzamido)propanoate], for which the Km is 29 ± 2.2 µM.

(Values after publication PMC2906805 (The open enzyme inhibition journal, 2009).)
